Experimental data of several laboratories.
Lines come from different studies, so protocols differ. pEC50, pIC50, pKd, pKi: −log10 of the molar value.
CDK2: Cyclin-dependent kinase 2 (CDK2, Homo sapiens, UniProt P24941)
SIRT6: NAD-dependent protein deacylase sirtuin-6 (SIRT6, Homo sapiens, UniProt Q8N6T7)
PKM: Pyruvate kinase PKM (PKM, Homo sapiens, UniProt P14618)
HTR7: 5-hydroxytryptamine receptor 7 (HTR7, Homo sapiens, UniProt P34969)

Structure (SMILES)	target	test	setting	endpoint	value
CC(=O)N=S(=O)(O)c1ccc(N/C=C2\C(=O)Nc3ccc4ncsc4c32)cc1	CDK2	binding, ITC		pKd	6.71
CC(N)c1ccc(C(=O)NOCc2ccc(C(F)(F)F)cc2)cc1 (stereo not shown)	SIRT6	enzyme activity, inhibitor, fluorescence		pIC50	5.58
O=C1CCc2cc(S(=O)(=O)Nc3ccc4ncccc4c3)ccc2N1	PKM	enzyme activity, activator		AC50	> 20 µM
C=Cc1cnccn1	OR5K1 (Homo sapiens, UniProt Q8NHB7)	cAMP, agonist		pEC50	< 2.82
Cc1nc2n(c(=O)c1CCN1CCC(c3noc4cc(F)ccc34)CC1)CCCC2O (stereo not shown)	HTR7	ligand displacement, radioligand	cell membranes	pKi	8.00
COc1ccc(Sc2ccc(CONC(=O)c3ccc(C(N)=O)cc3)cc2C(F)(F)F)cc1	SIRT6	enzyme activity, inhibitor, fluorescence		pIC50	5.83
Cc1cc(NS(=O)(=O)c2ccc3c(c2)CCC(=O)N3)ccc1Cl	PKM	enzyme activity, activator		AC50	0.56 µM
CC[C@H](NC(=O)[C@H](CS(=O)(=O)CC1CC1)N[C@@H](c1ccc(F)cc1)C(F)(F)F)C(=O)C(=O)NC1CC1	Cathepsin B (CTSB, Homo sapiens, UniProt P07858)	enzyme activity, inhibitor, fluorescence	with preincubation	pKi	9.48
Cc1nc2cc(OCCCCN3CCN(c4cccc(Cl)c4Cl)CC3)ccc2s1	5-hydroxytryptamine receptor 6 (HTR6, Homo sapiens, UniProt P50406)	cell-free assay, radioligand		pKi	6.14
NC(=O)c1ccc(C(=O)NOCc2ccc(-c3ccccc3)cc2)cc1	SIRT6	enzyme activity, inhibitor, fluorescence		pIC50	5.59
CC(=O)N[C@H](C(=O)N[C@@H](CC(N)=O)C(=O)N[C@@H](CCCCN)C(=O)N1CCC[C@H]1C(=O)N[C@@H](CC(C)C)C(=O)N1CCC[C@H]1C(=O)N1CCC[C@H]1C(=O)N[C@@H](CC(C)C)C(=O)N1CCC[C@H]1C(=O)N[C@H](C(=O)N[C@@H](C)C(N)=O)C(C)C)C(C)C	Tyrosine-protein kinase Fyn, SH3 (FYN, Homo sapiens, UniProt P06241)	binding, ITC	pH 7	pKd	4.62
Cc1cnc(C)c(C)n1	OR5K1 (Homo sapiens, UniProt Q8NHB7, A2T/T15M/Y193C)	cAMP, agonist		pEC50	3.38
NC(=O)c1ccc(C(=O)NOCc2cccc3ccccc23)cc1	SIRT6	enzyme activity, inhibitor, fluorescence		pIC50	5.54
CC1=C(/C=C/C2=CCC[C@]3(C)[C@@H]([C@H](C)CCCC(C)(C)O)CC[C@@H]23)C[C@@H](O)CC1	Oxysterols receptor LXR-beta (NR1H2, Homo sapiens, UniProt P55055)	coactivator recruitment, agonist, TR-FRET		pEC50	7.00 to 8.00
Cc1ccc(NS(=O)(=O)c2cc3c(cc2Cl)CCC(=O)N3)cc1Cl	PKM	enzyme activity, activator		AC50	0.09 µM
NC(=O)c1ccc(C(=O)NOCc2ccc(-n3cccn3)cc2)cc1	SIRT6	enzyme activity, inhibitor, fluorescence		pIC50	5.65
COc1ccc2c(Oc3ccc4c(C(=O)Nc5ccccc5N)cccc4c3)ccnc2c1	Sodium channel protein type 5 subunit alpha (SCN5A, Homo sapiens, UniProt Q14524)	ion current, inhibitor		pIC50	< 5.00
CN1C[C@H](CNC(=O)OCc2ccccc2)C[C@@H]2c3cccc4c3c(cn4C)C[C@H]21	HTR7	ligand displacement, radioligand	cell membranes	pKi	7.80
Cc1ccc(NS(=O)(=O)c2cc3c(cc2Cl)NC(=O)CO3)cc1C	PKM	enzyme activity, activator		AC50	0.26 µM
Cc1cc(C)c(S(=O)(=O)N(C)CC(=O)N(Cc2ccc3ccccc3c2)c2ccc(C(=O)O)c(O)c2)c(C)c1	Signal transducer and activator of transcription 3 (STAT3, Homo sapiens, UniProt P40763)	ligand displacement, FP		pKi	4.56
NC(=O)c1ccc(C(=O)NOCc2cccc(-c3ccccc3)c2)cc1	SIRT6	enzyme activity, inhibitor, fluorescence		pIC50	5.48
COc1cccc(OC)c1NS(=O)(=O)c1ccc(N/C=C2\C(=O)Nc3ccc4ncsc4c32)cc1	CDK2	binding		pKd	6.75
